Measurements: publication PMC3594550 (Bioorganic & medicinal chemistry, 2012)
Where no end group is shown, it is not given here.

Key:
Grb2 SH3C [1] = details: read-out: Kd towards Grb2 SH3C; cited from earlier work
Grb2 SH3C domain = Grb2 SH3C domain (Homo sapiens, UniProt P62993); assay: Surface plasmon resonance; assay type: binding; details: for SPR classification (binder / non-binder) / SPR observed binding behavior (stoichiometry): 50 and 100 µM compound; for SPR classification (binder / non-binder): cut-off 5 RU at 100 µM (KD ≤ 1 mM); for SPR binding behavior above concentrations of 200 µM: compound > 200 µM; for SPR observed binding behavior (stoichiometry): maximum theoretical response 56 RU for 1:1 binding
Outline: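 Untagged human Grb2 SH3C amine-coupled (EDC/NHS; 100 µM, pH 4.0 acetate) to a CM5 chip at 1500 RU. Compound in HBS-N (10 mM Hepes pH 7.4, 150 mM NaCl) with 5.0% DMSO and 0.01% Tween 20, injected 120 s at 40 µL/min, 25 °C. Double referenced against protein-free cell and buffer blank. DMSO-only and Gab2b peptide (24 µM) controls were run.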

[2] = target: Grb2 SH3C – Gab2b peptide interaction (Homo sapiens, UniProt P62993); assay: Biochemical competition assay; assay type: binding; details: for Hill slope of inhibition curve: concentration-response; for competition assay result in words: compound 5 mM
Outline: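 Then 30 min with streptavidin-sepharose beads carrying biotinylated Gab2b peptide; washed with PBS-T. Bound protein read by SDS-PAGE, Coomassie and densitometry, normalised to no-inhibitor control (100%). Sigmoidal inhibition fit by nonlinear regression.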

Grb2 SH3C [3] = target: Grb2 SH3C (Homo sapiens, UniProt P62993); assay: Isothermal titration calorimetry; assay type: binding; details: 1 mM compound titrated into 20 µM Grb2 SH3C, 25 °C
Outline: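 Purified Grb2 SH3C (20 µM) in 50 mM Hepes pH 7.5, 50 mM NaCl, 0.5% DMSO, clarified and degassed, 25 °C. Compound (1 mM, same buffer) injected once at 4 µL, then 18 × 15 µL. Heat peaks integrated per mole of compound and plotted against compound:protein molar ratio.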

[4] = Solubility / precipitation observed while handling in the competition assay; assay type: physicochemical

Sequence of Grb2 SH3C domain (P62993 156-215 limits assumed): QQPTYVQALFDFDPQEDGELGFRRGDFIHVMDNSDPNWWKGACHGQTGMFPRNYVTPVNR
Sequence of Grb2 SH3C – Gab2b peptide interaction (P62993 156-215 limits assumed): as above
Sequence of Grb2 SH3C (Homo sapiens, UniProt P62993) (P62993 156-215 limits assumed): as above

## 15-mer Gab2 peptide: positive control Gab2b peptide; sequence: IQPPPVNRNLKPDRK-amide (IQPPPVNRNLKPDRK-NH2)
Grb2 SH3C [1]
  Kd: 3.2 µM

## CC1(C)N=C(N)N=C(N)N1c1cccc(OCc2cccc(N)c2)c1.Cl [compound 1]
Grb2 SH3C domain
  SPR classification (binder / non-binder): binders

## CC1(C)N=C(N)N=C(N)N1c1cccc(CCCCc2cccc(N)c2)c1.Cl [compound 3, 1-(3-(4-(3-Aminophenyl)butyl)phenyl)-6,6-dime thyl-1,6-dihydro-1,3,5-triazine-2,4-diamine•HCl]
Grb2 SH3C domain
  SPR classification (binder / non-binder): binders
  SPR binding behavior above concentrations of 200 µM: superstoichiometric binding
[2]
  Hill slope of inhibition curve: −3.1
Grb2 SH3C [3]
  ITC response: no measurable response above background

## CC1(C)N=C(N)N=C(N)N1c1cccc(/C=C/C=C/c2cccc([N+](=O)[O-])c2)c1.Cl [compound 5, 6,6-Dimethyl-1-(3-((1E,3E)-4-(3-nitrophenyl)buta-1,3-dien-1-yl)phenyl)-1,6-dihydro-1,3,5-triazine-2,4-diamine•HCl]
Grb2 SH3C domain
  SPR classification (binder / non-binder): binders
  SPR observed binding behavior (stoichiometry): superstoichiometric
  SPR binding behavior above concentrations of 200 µM: superstoichiometric binding
[2]
  Hill slope of inhibition curve: −5.0
[2]; ratio of apparent IC50 values
  fold increase in affinity relative to compound 3: 18 fold
Grb2 SH3C [3]
  ITC response: significant reaction heats

## CC1(C)N=C(N)N=C(N)N1c1cccc(OCCOc2cccc(N)c2)c1.Cl [compound 9]
Grb2 SH3C domain
  SPR classification (binder / non-binder): binders
  SPR observed binding behavior (stoichiometry): superstoichiometric
[2]
  competition assay result in words: no activity

## CC1(C)N=C(N)N=C(N)N1c1cc(C(F)(F)F)cc(C(F)(F)F)c1.Cl [compound 11]
Grb2 SH3C domain
  SPR classification (binder / non-binder): no activity
[2]
  competition assay result in words: no activity

## CC1(C)N=C(N)N=C(N)N1c1cccc(OCC#N)c1.Cl [compound 41]
Grb2 SH3C domain
  SPR classification (binder / non-binder): binders
  SPR binding behavior above concentrations of 200 µM: superstoichiometric binding
[2]; dose range up to 20 mM, data not shown
  inhibition in concentration-response experiment: unquantifiably weak inhibition

## CC(=O)c1ccc(/N=N/c2c(N)nc(N)nc2N)cc1 [compound 46]
Grb2 SH3C domain
  SPR classification (binder / non-binder): binders
[4]
  aqueous solubility: poor aqueous solubility

## Br.CC1(C)N=C(N)N=C(N)N1c1cccc(CO)c1 [compound 47]
Grb2 SH3C domain
  SPR classification (binder / non-binder): no activity
[2]
  competition assay result in words: no activity

## Cl.Cl.NC1CCC(NC2CCC(N)CC2)CC1 (centres unmarked) [compound 147]
Grb2 SH3C domain
  SPR dissociation: long dissociation time
  SPR response relative to the maximum theoretical response: over 10 times
  SPR classification (binder / non-binder): binders
  SPR observed binding behavior (stoichiometry): superstoichiometric
Grb2 SH3C domain; maximum theoretical response 56 RU
  SPR response level: ~600 RU

## Cc1ccc(O)c(C2CC(=O)NC(N)=N2)c1 (centres unmarked) [compound 156]
Grb2 SH3C domain
  SPR sensorgram quality: poor sensorgram shape
  SPR classification (binder / non-binder): binders

## Cc1ccc(C(/C=C/c2ccccc2)=N/NC(=N)N)cc1.Cl [compound 164]
Grb2 SH3C domain
  SPR classification (binder / non-binder): binders
  SPR observed binding behavior (stoichiometry): superstoichiometric
[4]; competition assay buffer, compound 5 mM
  precipitation during the assay: precipitated during the assay
[2]
  competition assay result in words: nearly complete inhibition
